Test results from ChEMBL document CHEMBL5107937, “Synthesis and antitumour evaluation of indole-2-carboxamides against paediatric brain cancer cells” (RSC Med Chem, 2021).

Legend:
KNS-42 [1] = experiment: Antiproliferative activity against human KNS-42 cells assessed as cell growth inhibition incubated for 72 hrs by MTT assay; format: functional, cell-based; conditions: KNS-42, 72 h
Method in brief: (§1)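 Proliferation screen run in triplicate. IC50 is the compound dose giving 50% inhibition of cell proliferation.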

KNS-42 [2] = experiment: Cytotoxicity against human KNS-42 cells assessed as reduction in cell viability incubated for 72 hrs by PrestoBlue reagent based cell viability assay; format: functional; conditions: KNS-42, 72 h
Method in brief: (§2)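 Viability screen run in triplicate. IC50 is the compound dose giving 50% inhibition of cell viability, taken as cytotoxicity.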

[3] = Cytotoxicity against human BT-16 cells assessed as reduction in cell viability incubated for 72 hrs by PrestoBlue reagent based cell viability assay; format: functional; conditions: BT-16, 72 h; method in brief: as §2
[4] = Antiproliferative activity against human HFF-1 cells assessed as cell growth inhibition incubated for 72 hrs by MTT assay; format: toxicity, cell-based; method in brief: as §1
Cannabinoid receptor 2 [5] = target: T1, Cannabinoid receptor 2 (Homo sapiens, UniProt P34972); experiment: Antagonist activity at human CB2R expressed in mouse AtT20 cells at 10 uM by FLIPR membrane potential assay; format: functional, cell-based
T1 sequence (P34972 whole entry): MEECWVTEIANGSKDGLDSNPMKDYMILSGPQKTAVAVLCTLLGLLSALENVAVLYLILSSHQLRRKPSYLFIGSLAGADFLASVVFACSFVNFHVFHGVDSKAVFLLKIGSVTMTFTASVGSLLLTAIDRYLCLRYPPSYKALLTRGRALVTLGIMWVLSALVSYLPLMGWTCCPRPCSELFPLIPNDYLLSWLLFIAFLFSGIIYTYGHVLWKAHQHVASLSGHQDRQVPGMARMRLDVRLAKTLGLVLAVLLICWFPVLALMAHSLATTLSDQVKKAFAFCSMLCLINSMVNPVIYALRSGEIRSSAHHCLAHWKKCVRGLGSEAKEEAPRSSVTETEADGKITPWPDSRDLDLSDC
Method in brief: (§3)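 AtT-20 cells stably carrying human CB1R or human CB2R were pre-incubated with compound or vehicle for 60 minutes. 500 nM CP 55940 was then added and membrane potential responses were recorded. IC50 is for inhibition of the agonist response.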

Cannabinoid receptor 1 [6] = target: T2, Cannabinoid receptor 1 (Homo sapiens, UniProt P21554); experiment: Agonist activity at human CB1R expressed in mouse AtT20 cells at 10 uM by FLIPR membrane potential assay; format: functional, cell-based
T2 sequence (P21554 whole entry): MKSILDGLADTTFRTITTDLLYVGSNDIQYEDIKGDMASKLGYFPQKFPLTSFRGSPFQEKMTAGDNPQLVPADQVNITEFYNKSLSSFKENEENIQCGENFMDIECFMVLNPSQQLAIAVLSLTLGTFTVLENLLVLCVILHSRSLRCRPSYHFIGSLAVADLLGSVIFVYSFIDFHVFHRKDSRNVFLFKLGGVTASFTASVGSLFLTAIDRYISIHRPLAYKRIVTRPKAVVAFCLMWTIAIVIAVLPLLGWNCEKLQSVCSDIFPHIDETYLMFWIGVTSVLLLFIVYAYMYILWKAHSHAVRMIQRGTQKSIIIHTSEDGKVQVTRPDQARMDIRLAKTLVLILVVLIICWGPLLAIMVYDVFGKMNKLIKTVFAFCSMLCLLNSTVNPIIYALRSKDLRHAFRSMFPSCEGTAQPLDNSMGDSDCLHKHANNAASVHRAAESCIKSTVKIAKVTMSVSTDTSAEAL
Method in brief: (§4)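 Agonist mode: AtT-20 cells stably transfected with human CB1R or human CB2R; membrane potential responses recorded.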

[7] = Octanol-water partition coefficient, logP of the compound; format: physicochemical
[8] = Cytotoxicity against human BT-12 cells assessed as reduction in cell viability incubated for 72 hrs by PrestoBlue reagent based cell viability assay; format: functional; conditions: BT-12, 72 h; method in brief: as §2
[9] = Cytotoxicity against human HFF-1 cells assessed as reduction in cell viability incubated for 72 hrs by PrestoBlue reagent based cell viability assay; format: toxicity; method in brief: as §2
Daoy [10] = experiment: Antiproliferative activity against human Daoy cells assessed as cell growth inhibition incubated for 72 hrs by MTT assay; format: functional, cell-based; method in brief: as §1
Cannabinoid receptor 2 [11] = target: T1, Cannabinoid receptor 2; experiment: Agonist activity at human CB2R expressed in mouse AtT20 cells at 10 uM by FLIPR membrane potential assay; format: functional, cell-based; method in brief: as §4
Daoy [12] = experiment: Cytotoxicity against human Daoy cells assessed as reduction in cell viability incubated for 72 hrs by PrestoBlue reagent based cell viability assay; format: functional; method in brief: as §2
Cannabinoid receptor 1 [13] = target: T2, Cannabinoid receptor 1; experiment: Antagonist activity at human CB1R expressed in mouse AtT20 cells at 10 uM by FLIPR membrane potential assay; format: functional, cell-based; method in brief: as §3
[14] = Antiproliferative activity against human BT-12 cells assessed as cell growth inhibition incubated for 72 hrs by MTT assay; format: functional, cell-based; conditions: BT-12, 72 h; method in brief: as §1
[15] = Antiproliferative activity against human BT-16 cells assessed as cell growth inhibition incubated for 72 hrs by MTT assay; format: functional, cell-based; conditions: BT-16, 72 h; method in brief: as §1
Cannabinoid receptor 2 [16] = target: T1, Cannabinoid receptor 2; experiment: Antagonist activity at human CB2R expressed in mouse AtT20 cells by FLIPR membrane potential assay; format: functional, cell-based
Method in brief: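 AtT-20 cells stably transfected with human CB2R; membrane potential response read out. Antagonist mode: cells pre-incubated with vehicle or compound for 60 min, then challenged with 500 nM CP 55940. IC50 derived from inhibition of the agonist response. Not active defined as <50% inhibition at 10 μM.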

Compound: O=C(NC12CC3CC(CC(C3)C1)C2)c1c[nH]c2cc(Br)ccc2c1=O
- IC50 (KNS-42 [1]): > 10 µM
- IC50 (KNS-42 [2]): > 10 µM

Compound: O=C(CNC(=O)c1cc2c(F)cc(F)cc2[nH]1)NC12CC3CC(CC(C3)C1)C2
- IC50 (KNS-42 [1]): > 10 µM
- IC50 (KNS-42 [2]): > 10 µM

Compound: O=C(Cc1ccc(NC(=O)c2cc3c(F)cc(F)cc3[nH]2)cc1)NC12CC3CC(CC(C3)C1)C2
- IC50 (KNS-42 [1]): 4.9 µM
- IC50 (KNS-42 [2]): > 10 µM

Compound: O=C(NC12CC3CC(CC(C3)C1)C2)c1cc(=O)c2c(Cl)cc(Cl)cc2[nH]1
- IC50 (KNS-42 [1]): > 10 µM
- IC50 (KNS-42 [2]): > 10 µM

Compound: O=C(NC12CC3CC(CC(C3)C1)C2)c1cc2ccccc2[nH]1
- IC50 (KNS-42 [1]): > 10 µM
- IC50 (KNS-42 [2]): 0.33 µM

Compound: O=C(NC12CC3CC(CC(C3)C1)C2)c1cc(=O)c2ccc(Br)cc2[nH]1
- IC50 (KNS-42 [1]): > 10 µM
- IC50 (KNS-42 [2]): > 10 µM

Compound: O=C(NCc1ccccc1)c1cc2c(F)cc(F)cc2[nH]1
- IC50 [3]: 1.81 µM
- IC50 (KNS-42 [1]): 9.85 µM
- IC50 (KNS-42 [2]): 8.25 µM
- IC50 at 72 h [4]: 65 µM
- inhibition (Cannabinoid receptor 2 [5]): < 50%
- Activity (Cannabinoid receptor 1 [6]): < 50%
- logP [7]: 3.17
- IC50 [8]: 0.89 µM
- IC50 at 72 h [9]: 119 µM
- IC50 (Daoy [10]): > 10 µM
- Activity (Cannabinoid receptor 2 [11]): < 50%
- IC50 (Daoy [12]): > 10 µM
- inhibition (Cannabinoid receptor 1 [13]): < 50%
- IC50 [14]: 7.44 µM
- IC50 [15]: 6.06 µM

Compound: COc1cccc(CNC(=O)c2cc3c(F)cc(F)cc3[nH]2)c1OC
- IC50 (KNS-42 [1]): > 10 µM
- IC50 (KNS-42 [2]): > 10 µM

Compound: O=C(c1cc2c(F)cc(F)cc2[nH]1)N1CCN(C(=O)C23CC4CC(CC(C4)C2)C3)CC1
- IC50 (KNS-42 [1]): 6.62 µM
- IC50 (KNS-42 [2]): 5.04 µM
- inhibition (Cannabinoid receptor 2 [5]): < 50%
- Activity (Cannabinoid receptor 1 [6]): < 50%
- Activity (Cannabinoid receptor 2 [11]): < 50%
- inhibition (Cannabinoid receptor 1 [13]): < 50%

Compound: O=C(CC12CC3CC(CC(C3)C1)C2)Nc1nc2ccccc2[nH]1
- IC50 (KNS-42 [1]): 6.46 µM
- IC50 (KNS-42 [2]): > 10 µM

Compound: O=C(NC12CC3CC(CC(C3)C1)C2)c1c[nH]c2c(Cl)ccc(Cl)c2c1=O
- IC50 [3]: 1.96 µM
- IC50 (KNS-42 [1]): 2.92 µM
- IC50 (KNS-42 [2]): 9.06 µM
- IC50 at 72 h [4]: 3.85 µM
- Activity (Cannabinoid receptor 1 [6]): < 50%
- IC50 [8]: 5.15 µM
- IC50 at 72 h [9]: 7.04 µM
- IC50 (Cannabinoid receptor 2 [16]): 1.28 µM
- IC50 (Daoy [10]): 4.71 µM
- Activity (Cannabinoid receptor 2 [11]): < 50%
- IC50 (Daoy [12]): 1.54 µM
- inhibition (Cannabinoid receptor 1 [13]): < 50%
- IC50 [14]: 3.59 µM
- IC50 [15]: 4.88 µM

Compound: O=C(NCc1ccc(F)cc1)c1cc2c(F)cc(F)cc2[nH]1
- IC50 [3]: 5.5 µM
- IC50 (KNS-42 [1]): 4.34 µM
- IC50 (KNS-42 [2]): 3.41 µM
- IC50 at 72 h [4]: 40 µM
- inhibition (Cannabinoid receptor 2 [5]): < 50%
- Activity (Cannabinoid receptor 1 [6]): < 50%
- logP [7]: 3.23
- IC50 [8]: 9.23 µM
- IC50 at 72 h [9]: 281 µM
- IC50 (Daoy [10]): > 10 µM
- Activity (Cannabinoid receptor 2 [11]): < 50%
- IC50 (Daoy [12]): 4.1 µM
- inhibition (Cannabinoid receptor 1 [13]): < 50%
- IC50 [14]: 8.87 µM
- IC50 [15]: 9.79 µM

Compound: O=C(Nc1nc2ccccc2[nH]1)C12CC3CC(CC(C3)C1)C2
- IC50 (KNS-42 [1]): > 10 µM
- IC50 (KNS-42 [2]): > 10 µM

Compound: O=C(NC12CC3CC(CC(C3)C1)C2)c1cc(=O)c2c(Cl)ccc(Cl)c2[nH]1
- IC50 (KNS-42 [1]): > 10 µM
- IC50 (KNS-42 [2]): > 10 µM
